# Most compounds without a hit are left out; they make up all but 2.1% or so of the library.
# INS promoter inh: TRM-6 insulin promoter activity inhibition | AID 1273 | TRM-6 cells (human fetal islet line), insulin promoter-eGFP reporter, imaging; reporter expression induced with tamoxifen | actives 0.9% (n = 130,000) | inhibition, % at 2 µM;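 active = inhibition above the mean plus 3 SD, with well images judged a real hit on visual review, cut at about 60% in these data, passing the limit was not always enough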
# Insulin prom up: MIN6 insulin promoter up-regulation | MIN6 insulin promoter-GFP reporter, high-content imaging; stronger effect = higher value | z-score at 5 µM | actives 0.3% (n = 190,000) | AID 1625;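 active = z-score above 3 at 5 µM with at least 500 cells counted in the well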
# Arbovirus inh: blocks arbovirus infection; actives 0.37% (n = 200,000); inhibition, % at 10 µM; arbovirus infection cell-based antiviral screen; AID 1251; in the data active = inhibition above about 30%
# RBBP9 inh: inhibitors of human serine hydrolase RBBP9 | O75884 | actives 0.2% (n = 220,000) | AID 1515 | inhibition, % at 7.94 µM | recombinant RBBP9, FP-Rh probe fluorescence polarization;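 active = inhibition above the campaign mean of all tested compounds plus 3 SD, cut at about 14% in these data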;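 note: plate controls were DMSO wells with RBBP9 for no effect and wells lacking RBBP9 protein for full effect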
# Target sequence (O75884 whole entry, looked up): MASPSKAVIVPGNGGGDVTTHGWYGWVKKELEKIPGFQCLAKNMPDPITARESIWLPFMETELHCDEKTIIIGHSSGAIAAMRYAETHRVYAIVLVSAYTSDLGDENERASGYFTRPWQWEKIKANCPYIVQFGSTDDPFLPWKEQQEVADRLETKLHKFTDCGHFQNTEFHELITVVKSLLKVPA
#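 Test system: recombinant human RBBP9. Quantity: 2.5 µM RBBP9 dispensing solution, before mixing. Detection: FP readout at 525/598 nm. Reagent: Serine-hydrolase probe FP-Rh, 375 nM pre-mixing. Measure: % inhibition. Control set: DMSO-treated enzyme wells and wells lacking RBBP9. Buffer or medium: Tris-NaCl-Pluronic buffer, pH 8.0. Times: preincubation 30 min plus labeling 45 min at 25 °C.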
# PKD1 inh: blocks activity of human protein kinase D1. Q15139. PKD1 kinase fluorescence polarization assay. inhibition, % (no concentration beside the values). actives 0.056% (n = 200,000); in the data active = inhibition above about 50%
# Autophagy mod: modulators of autophagy | MEF GFP-LC3 puncta imaging; test concentration mostly 10 µM | calls only at 10 µM (by protocol) | actives 0.98% (n = 190,000) | AID 463193;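 active = percentage of spot-positive cells more than 3 SD above its plate mean, without a fluorescence outlier flag or 80% toxicity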;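 note: spot-positive cell cutoff set from DMSO-treated cells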
# Numbers without * were called inactive; i = inactive; ? = inconclusive; nt = no result shown; + = active, no number.
SMILES,INS promoter inh,Insulin prom up,Arbovirus inh,RBBP9 inh,PKD1 inh,Autophagy mod
Cc1ccc(-c2csc3ncnc(Nc4ccc(C(=O)O)cc4)c23)cc1,nt,-1,nt,-1,nt,nt
Cc1nnc(NC(=O)CCNC(=O)c2ccccc2Cl)s1,42,nt,18,-4,-5,i
CC(C)CNS(=O)(=O)c1ccc(CCC(=O)O)cc1,-412,-0.63,4,-8,-4,i
O=C(C1CCN(S(=O)(=O)Cc2ccccc2)CC1)N1CCN(c2ncccn2)CC1,0,0.13,0,-4,0,i
O=C(c1cccnc1)N1CCN(CCCc2ccccc2)CC1,6,0.37,0,-9,-7,i
CN(C)S(=O)(=O)c1ccccc1N=C=S,nt,0.42,nt,16*,nt,nt
CC(NC(=O)c1ccc(CS(=O)(=O)c2cccc(C(F)(F)F)c2)o1)c1ccc2c(c1)OCCO2 (stereo not given),-36,-1,-5,-12,5,i
CCOC(=O)C1C(CC)NC(=S)NC1(C)O (stereo not given),0,0.28,10,-9,-4,i
CC(=O)N1C(C(=O)O)CSC1c1cccc(C)c1 (stereo not given),10,0.54,4,4,-3,i
COc1ccc(C(=O)NNC(=O)OC(C)(C)C)cc1,nt,0.13,nt,2,nt,nt
CCOc1cccc(-c2nnc3sc(-c4cc(OC)c(OC)c(OC)c4)nn23)c1,-40,-3.6,-20,-5,-8,i
O=C(O)c1cc(N/N=C2/CC(c3ccccc3)Oc3ccccc32)ccc1Cl (stereo not given),34,-0.28,32*,-1,-1,i
O=C(O)c1ccccc1Sc1c([N+](=O)[O-])cc(C(F)(F)F)cc1[N+](=O)[O-],73*,-0.66,31*,-5,-4,i
CSC1=NSC2=NC(=O)/C(=C/c3coc4ccccc4c3=O)C(=N)N12,10,0,-8,-7,-15,i
CCc1ccc(-c2cc(C(F)(F)F)n3nc(C(=O)Nc4c(C)nn(Cc5ccccc5C)c4C)cc3n2)s1,-11,0.03,1,5,-2,+
CCOC(=O)C(CC)Sc1nc2c(c(=O)[nH]c(=O)n2C)n1C/C=C(/C)Cl (stereo not given),-68,0.63,4,2,-9,i
O=C(c1ccc2c(c1)OCO2)N1CCC2(CC1)Oc1ccc(F)cc1C(=O)C21CC(c2cccnc2)=NO1 (stereo not given),nt,-1.1,nt,nt,nt,nt
Brc1ccccc1-c1nnc(SCc2nc3ccccc3s2)o1,0,0.07,34*,-5,-7,i
CCN(CC)c1ccc(NC(=O)c2nc3nc(C)cc(C(F)F)n3n2)cc1,nt,-1.3,-9,-6,-1,nt
Cc1c(/C=C/C(=O)c2ccc(Cl)s2)cnn1C,75*,nt,-3,0,8,i
COc1cc2c(C(=O)O)c(C)n(CC(C)C)c2c2ccccc12,-36,-0.04,54*,-6,-2,i
COc1ccc(Br)cc1CN(C)CC(=O)Nc1c(Cl)ccc(C)c1Cl,nt,0.41,6,-8,-1,i
COc1ccc(NC(=O)C(c2ccc(OC)cc2)N(C)C(=O)CNC(C)=O)cc1 (stereo not given),77*,1.5,8,-2,-10,i
Cc1cc(C)n(-c2ccc(OCC(=O)O)nn2)n1,-10,3.3*,6,-11,1,i
CC1(C)C2CCC(C2)C1(C)NC(=O)CNCc1cccs1 (stereo not given),18,0.45,30*,-3,-4,i
SMILES,INS promoter inh,Insulin prom up,Arbovirus inh,RBBP9 inh,PKD1 inh,Autophagy mod
N#C/C(=C/c1ccc(N2CCCCC2)o1)C(=O)Nc1ccc2ccccc2c1,-186,nt,-7,1,-45,nt
O=C(Nc1scc(-c2ccccc2)c1C(=O)O)c1ccco1,-24,0.44,42*,-9,-10,i
Cc1ccc(-n2c(=O)[nH]cc(C(=O)Nc3ccc4c(c3)OCCO4)c2=O)cc1C,86*,-0.14,21,1,-8,i
CC(C)CCN1CCN(Cc2ccc(Oc3ncccn3)cc2)CC1CCO (stereo not given),nt,-0.53,-5,-3,-7,+
CC(C)Cn1c2ccccc2c2cc(C(=O)O)ccc21,4,nt,8,6,-6,i
O=C1NC(CCc2ccccc2)C(=O)N1Cc1ccc(Br)cc1 (stereo not given),nt,0.51,13,3,5,+
OC(CNCc1ccc(Cl)cc1)(c1ccccc1)c1ccc(F)cc1 (stereo not given),nt,nt,7,-12,-6,+
CCOc1ccc(-c2nn(-c3ccccc3)cc2/C=C2\SC(=S)N(Cc3ccco3)C2=O)cc1,nt,-0.07,-3,-4,1,i
CCN(CC)c1ccc(/C=N/NC(=O)c2cc(C)nc3ccccc23)cc1,nt,nt,nt,-2,nt,nt
O=S(=O)(Nc1cccc(S(=O)(=O)N2CCOCC2)c1)c1ccc2c(c1)OCCO2,nt,-0.09,4,-3,2,i
Nc1c(C(=O)Nc2nccs2)sc2nc(-c3cccs3)cc(C(F)(F)F)c12,-182,nt,3,-7,-9,+
Cc1c2ccccc2nc2c(F)c(NC(C)C)c(F)c(F)c12,-233,nt,-12,-6,6,+
COc1ccccc1NC(=O)COC(=O)c1ccc([N+](=O)[O-])s1,40,-0.53,-5,-4,-5,i
CN(C)CCCNC1=CC(=O)CC(c2ccccc2)C1 (stereo not given),83*,-0.4,15,1,1,i
CCOc1ccc(CNc2ccc3c(c2)nc(C)n3C)cc1,-44,0,44*,-1,-2,i
c1ccc2sc(SCSc3nc4ccccc4s3)nc2c1,nt,-0.27,nt,-5,nt,nt
COC(=O)c1ccc2c(c1)C(C)(C)C(/C=C/c1ccc(OC)c(OC)c1OC)=[N+]2C,3,?,-33,-144,-5,+
Cc1ccc(N=C2NC(=O)/C(=C/c3cn(C)c4ccccc34)S2)cc1C,nt,3*,-9,-11,-4,i
CCN1/C(=C/c2ccc3ccccc3[n+]2CC)C=Cc2ccccc21,-223,?,-29,-13,7,+
CC(C)NC(=O)c1ccccc1NC(=O)CN(c1ccc2c(c1)OCO2)S(C)(=O)=O,7,nt,-1,-11,6,i
COc1ccc(/C=C/C(=O)NC(=S)NNC(=O)c2cccs2)cc1OC,nt,-1,nt,-3,nt,nt
CCCC1=NN2C(=N)/C(=C\c3cc(C)n(-c4cccc(C)c4)c3C)C(=O)N=C2S1,17,0.09,33*,3,-2,i
O=[N+]([O-])c1ccc(N/N=C/c2cccc(O)c2O)c(S(=O)(=O)N2CCOCC2)c1,nt,-1.5,-8,-14,-1,+
Cc1ccc(C(=O)CSc2nc(-c3ccccc3)ccc2C#N)cc1,-130,2.8,-9,4,-2,+
C/C(=N\S(=O)(=O)c1ccc(C)cc1)N1CCN(S(=O)(=O)c2ccccc2)C1,nt,3.5*,0,-3,-3,i
Cc1ccc(S(=O)(=O)Nc2ccccc2C(=O)OC(C)C(=O)Nc2ccc3ccccc3c2)cc1[N+](=O)[O-] (stereo not given),50,0.06,14,-14,-8,i
CC(C)c1nn2c(N)c(/C=C3\C=Nc4ccccc43)c(=O)nc2s1,nt,-0.19,nt,-6,nt,nt
CCN(CC)c1ccc(/C=C/C(=O)C2C(=O)C=C(C)OC2=O)cc1 (stereo not given),i,nt,1,-14,47,+
Cc1cc(C)c(NC(=S)NC(=O)c2ccc(-c3ccccc3)cc2)c(C)c1,nt,1.3,30*,4,-1,i

# Source: PubChem (several laboratories)
